Test [1] in a line: Antiplasmodial activity IC50 against Plasmodium falciparum K1CB1 DHFR double-mutant ([…]).
For test [2], the target named is Bifunctional dihydrofolate reductase-thymidylate synthase (Plasmodium falciparum (isolate K1 / Thailand), UniProt P13922). Kind of test: Inhibition of the wild-type dihydrofolate reductase (DHFR). Summed up:
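Assay at 25 °C: 50 mM TES pH 7.0, 75 mM β-mercaptoethanol, 1 mg/mL BSA, 100 µM H2folate and 100 µM NADPH. NADPH oxidation followed at 340 nm. Ki derived from IC50 as Ki(1+[S]/Km), assuming competitive inhibition.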

Bounds are passed on as bounds.

Sequence of Bifunctional dihydrofolate reductase-thymidylate synthase (P13922 whole entry): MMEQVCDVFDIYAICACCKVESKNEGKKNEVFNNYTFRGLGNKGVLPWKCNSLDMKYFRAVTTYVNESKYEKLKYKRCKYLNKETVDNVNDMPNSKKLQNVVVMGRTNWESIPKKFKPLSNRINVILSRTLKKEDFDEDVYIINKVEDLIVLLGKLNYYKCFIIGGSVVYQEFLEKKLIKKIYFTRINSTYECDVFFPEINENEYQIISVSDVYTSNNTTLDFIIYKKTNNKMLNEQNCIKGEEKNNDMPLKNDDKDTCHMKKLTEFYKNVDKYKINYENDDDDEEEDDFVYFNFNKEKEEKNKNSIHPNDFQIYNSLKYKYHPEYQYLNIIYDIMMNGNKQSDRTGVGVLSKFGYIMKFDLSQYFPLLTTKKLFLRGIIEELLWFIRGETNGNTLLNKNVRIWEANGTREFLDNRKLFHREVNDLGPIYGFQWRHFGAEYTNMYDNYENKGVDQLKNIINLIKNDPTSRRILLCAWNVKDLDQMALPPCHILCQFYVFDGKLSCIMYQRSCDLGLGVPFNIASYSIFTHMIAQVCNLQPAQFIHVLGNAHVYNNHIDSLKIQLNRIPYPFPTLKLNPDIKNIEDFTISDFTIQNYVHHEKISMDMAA

In the case of `CCc1nc(N)nc(N)c1-c1ccc(C)cc1` [6-ethyl-5-(4-methylphenyl)pyrimidine-2,4-diamine], in test [1], the IC50 (usually the concentration needed to halve the response being measured) was found to be 12.7 µM.

In test [1], `CCc1nc(N)nc(N)c1-c1ccc(Cl)c(Cl)c1` showed an IC50 of 17.4 µM.

Compound `COc1cc(COc2cc(Cc3cnc(N)nc3N)ccc2OCc2ccccc2)cc(OC)c1OC` [5-[4-Benzyloxy-3-(3,4,5-trimethoxy-benzyloxy)-benzyl]-pyrimidine-2,4-diamine] gave an IC50 in test [1] of 17.5 µM. In test [2], the Ki (as a rule, a dissociation constant, usually derived from enzyme kinetics or from competition with a known ligand) amounted to 0.0121 µM.

`CCc1nc(N)nc(N)c1-c1ccc(-c2ccccc2)cc1` [5-Biphenyl-4-yl-6-ethyl-pyrimidine-2,4-diamine]: the IC50 in test [1] turned out to be 4.4 µM. The compound further returned an inhibition constant Ki in test [2] of 0.188 µM.

In turn, `CCc1nc(N)nc(N)c1-c1ccc(Br)cc1` [5-(4-bromophenyl)-6-ethylpyrimidine-2,4-diamine] displayed a half-inhibitory concentration (IC50) in test [1] of 25 µM. In test [2], this compound gave a Ki of 0.0003 µM.

As to `Nc1nc(N)c(-c2ccccc2)c(CCCc2ccccc2)n1`, 2.3 µM corresponded to half-maximal inhibition in test [1] (IC50).

Take `CCc1nc(N)nc(N)c1-c1ccc(OCc2ccc(Cl)cc2Cl)c(OC)c1` [5-[4-(2,4-Dichloro-benzyloxy)-3-methoxy-phenyl]-6-ethyl-pyrimidine-2,4-diamine]: the IC50 in test [1] is above 50 µM. Further, in test [2], the affinity, expressed as Ki, was 0.001 µM.

`Cc1nc(N)nc(N)c1-c1ccc(Cl)cc1` displayed a 50% inhibitory concentration (IC50) in test [1] of 60.1 µM. The Ki in test [2] came to 0.002 µM.

For the compound `COc1cc(Cc2cnc(N)nc2N)ccc1OCCCc1ccccc1` [5-[3-Methoxy-4-(3-phenyl-propoxy)-benzyl]-pyrimidine-2,4-diamine], 11.7 µM corresponded to half-maximal inhibition in test [1] (IC50). The Ki in test [2] was determined as 0.0018 µM.

In turn, `Cc1nc(N)nc(N)c1-c1cccc(Cl)c1` [5-(3-chlorophenyl)-6-methylpyrimidine-2,4-diamine] had a 50% inhibitory concentration (IC50) in test [1] of 4.8 µM.

Consider `Nc1ncc(-c2ccc(Cl)cc2)c(N)n1` [5-(4-chlorophenyl)pyrimidine-2,4-diamine], for which, in test [1], it took 26.2 µM to reach half-maximal inhibition (IC50). Also, in test [2], the Ki was 0.0024 µM.

In turn, `COC(=O)CCCc1nc(N)nc(N)c1-c1ccccc1` [4-(2,6-Diamino-5-phenyl-pyrimidin-4-yl)-butyric acid methyl ester] came in with an IC50 in test [1] of 31.3 µM.

The compound `Nc1nc(N)c(-c2cccc(Cl)c2)c(CCCc2ccccc2)n1` yielded an IC50 in test [1] of 3 µM.

In test [1], `COc1ccc(CCCc2nc(N)nc(N)c2-c2cccc(Cl)c2)cc1` [5-(3-Chloro-phenyl)-6-[3-(4-methoxy-phenyl)-propyl]-pyrimidine-2,4-diamine] had an IC50 of 2.7 µM. The IC50 values of the last two compounds are within 1.5-fold of each other.

The compound `CCc1nc(N)nc(N)c1-c1cccc(Cl)c1` [5-(3-chlorophenyl)-6-ethylpyrimidine-2,4-diamine] returned an IC50 in test [1] of 1.3 µM.

Consider `CCc1nc(N)nc(N)c1-c1ccc(OC)cc1`, for which the IC50 in test [1] was above 25 µM. The affinity in test [2] corresponds to a Ki of 0.0009 µM.

With `COC(=O)CCCc1nc(N)nc(N)c1-c1cccc(Cl)c1` [4-[2,6-Diamino-5-(3-chloro-phenyl)-pyrimidin-4-yl]-butyric acid methyl ester], in test [1], it took 36.3 µM to reach half-maximal inhibition (IC50).

In test [1], `CCc1nc(N)nc(N)c1-c1ccccc1` returned an IC50 of 3.3 µM.

The compound `CCCCCCc1nc(N)nc(N)c1-c1ccccc1` [6-hexyl-5-phenylpyrimidine-2,4-diamine] gave an IC50 in test [1] of 1.3 µM. This IC50 lies about 2.5-fold lower than the previous one.

In test [1], `CCOc1c(Br)cc(-c2c(N)nc(N)nc2CC)cc1Br` [5-(3,5-Dibromo-4-ethoxy-phenyl)-6-ethyl-pyrimidine-2,4-diamine] showed an IC50 of 17.4 µM. In test [2], the Ki was found to be 0.007 µM.

As for `CCc1nc(N)nc(N)c1-c1ccc2c(c1)OCO2` [5-Benzo[1,3]dioxol-5-yl-6-ethyl-pyrimidine-2,4-diamine], the IC50 in test [1] came out at 21.5 µM.

Consider `COc1cc(Cc2cnc(N)nc2N)ccc1OCc1cc(OC)c(OC)c(OC)c1` [5-[3-Methoxy-4-(3,4,5-trimethoxy-benzyloxy)-benzyl]-pyrimidine-2,4-diamine], for which, in test [1], the IC50 came to 27.8 µM. In test [2], this compound returned a Ki of 0.0006 µM.

`CCc1nc(N)nc(N)c1-c1ccc(Cl)cc1Cl` [5-(2,4-Dichloro-phenyl)-6-ethyl-pyrimidine-2,4-diamine] had an IC50 in test [1] of 22.5 µM. In test [2], this compound came in with an inhibition constant (Ki) of 0.0126 µM.

In test [1], `COC(=O)CCCc1nc(N)nc(N)c1-c1ccc(Cl)cc1` yielded an IC50 of 22.3 µM.

As for `COc1cc(Cc2cnc(N)nc2N)cc(OC)c1OCc1ccccc1` [5-(4-Benzyloxy-3,5-dimethoxy-benzyl)-pyrimidine-2,4-diamine], in test [1], the IC50 is 30.1 µM. Moreover, the Ki in test [2] is 0.0042 µM.

For `Nc1ncc(Cc2ccc(OCCCOc3cc(Cl)c(Cl)cc3Cl)cc2)c(N)n1` [5-{4-[3-(2,4,5-Trichloro-phenoxy)-propoxy]-benzyl}-pyrimidine-2,4-diamine], half-maximal inhibition in test [1] (IC50) required 3.5 µM. This compound also yielded a Ki in test [2] of 0.0009 µM.

Turning to `Nc1nc(N)c(-c2cccc(Cl)c2)c(CCOCCCOc2ccccc2)n1` [5-(3-chlorophenyl)-6-[2-(3-phenoxypropoxy)ethyl]pyrimidine-2,4-diamine], the IC50 in test [1] stood at 3.3 µM.

In test [1], `Nc1ncc(-c2ccccc2)c(N)n1` [5-Phenyl-pyrimidine-2,4-diamine] had a half-maximal inhibitory concentration (IC50) of 19.4 µM.

Turning to `CCc1nc(N)nc(N)c1-c1ccc(C(C)(C)C)cc1` [5-(4-tert-butylphenyl)-6-ethylpyrimidine-2,4-diamine], the IC50 in test [1] was 3.9 µM. In addition, the Ki in test [2] amounted to 0.0006 µM.

In the case of `Nc1nc(N)c(-c2ccc(Cl)cc2)c(CCCc2ccccc2)n1` [5-(4-Chloro-phenyl)-6-(3-phenyl-propyl)-pyrimidine-2,4-diamine], in test [1], the concentration for half-maximal inhibition (IC50) came to 10.6 µM. That is a double-digit micromolar value.

`Nc1ncc(-c2cccc(Cl)c2)c(N)n1` [5-(3-Chloro-phenyl)-pyrimidine-2,4-diamine] displayed a concentration for half-maximal inhibition (IC50) in test [1] of 8.8 µM. Also, the Ki in test [2] amounted to 0.0063 µM.

With `Cc1nc(N)nc(N)c1-c1ccccc1`, half-maximal inhibition in test [1] (IC50) required 30.8 µM. This compound also yielded a Ki in test [2] of 0.0109 µM.

The values above are taken from BindingDB's records for doi:10.1021/jm010131q (National Center For Genetic Engineering and Biotechnology …, 2002).
